TCR CD3 inh: inhibitors of human TCR-CD3 interaction; TAMRA-labeled TCR probe fluorescence, biochemical; hit rate 0.37% among 360,000; inhibition, % at 9.4 µM; in the data active means inhibition above about 19%;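 further: recombinant mutant TCR 2C K166C tagged with TAMRA read by polarization; 0% = receptor in buffer alone and 100% = receptor with positive control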
PAD4 inh: blocks human protein arginine deiminase 4; hit rate 0.41% among 330,000; recombinant PAD4, RCA probe fluorescence polarization; inhibition, % at 6.36 µM; Q9UM07;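 active means percent inhibition above a cutoff equal to the mean of all tested compounds plus 3 SD, cut at about 15% in these data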;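 further: 0% = PAD4 with RCA probe and DMSO and 100% = probe without PAD4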
mABHD4 FP: inhibitors of mouse ABHD4; purified mABHD4, FP-Rh probe fluorescence polarization; inhibition, % at 8.92 µM; hit rate 0.54% among 370,000; AID 720543;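 active means inhibition exceeding the mean over every tested compound plus 3 SD, cut at about 30% in these data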;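 further: 0% = plate median of compound wells and 100% = S159A mutant with DMSO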
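Test system: mouse ABHD4 enzyme, wild type. Reagent: FP-Rh fluorescent activity-based probe, added after compound pre-incubation. Timing: pre-incubation 45 min, probe exposure 60 min, at 25 °C. Technique: FP readout, ex 525 nm / em 598 nm. Benchmarks: high control S159A mutant with DMSO, low control median of compound wells.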
SIAE inh: blocks human sialic acid acetylesterase; SIAE FP-Rh probe binding, fluorescence polarization; inhibition, % at 9.66 µM; hit rate 0.69% among 370,000;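 active means inhibition above a cutoff: mean of compounds within the control limits plus 3 SD of those, cut at about 17% in these data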;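 further: 0% = plate median of compound wells and 100% = probe without SIAE protein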
HTRA1 inh: HTRA1 (human) protease inhibition | Q92743 | recombinant HTRA1, FP-rhodamine activity-based probe, fluorescence polarization | hit rate 0.5% among 340,000 | inhibition, % at 5.96 µM; in the data active means inhibition above about 36%;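 further: 0% = enzyme with DMSO and 100% = wells lacking enzyme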
Target sequence (Q92743 whole entry, looked up): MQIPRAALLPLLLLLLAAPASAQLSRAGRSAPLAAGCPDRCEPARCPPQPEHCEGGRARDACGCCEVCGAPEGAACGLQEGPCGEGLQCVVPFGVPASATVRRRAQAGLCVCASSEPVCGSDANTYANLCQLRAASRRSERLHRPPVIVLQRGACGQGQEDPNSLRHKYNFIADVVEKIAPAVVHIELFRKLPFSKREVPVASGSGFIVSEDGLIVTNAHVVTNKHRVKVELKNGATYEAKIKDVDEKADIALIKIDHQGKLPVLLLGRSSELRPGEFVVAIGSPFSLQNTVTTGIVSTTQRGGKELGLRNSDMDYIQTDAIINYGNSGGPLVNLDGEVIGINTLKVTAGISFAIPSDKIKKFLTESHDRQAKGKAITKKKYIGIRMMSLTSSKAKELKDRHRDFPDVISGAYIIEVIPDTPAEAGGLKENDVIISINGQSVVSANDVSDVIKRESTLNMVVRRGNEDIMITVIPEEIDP
TDP2 absorb: blocks human TDP2 phosphodiesterase activity; O95551; inhibition, % at 12.8 µM; recombinant TDP2, T5PNP hydrolysis, p-nitrophenol absorbance 415 nm; hit rate 0.34% among 370,000; AID 720702;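 active means inhibition above the mean of all tested compounds plus 3 SD, set per campaign, cut at about 25% in these data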;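 further: 0% = DMSO with enzyme and 100% = buffer with substrate but no TDP2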
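Evaluation: % inhibition relative to enzyme-containing and enzyme-free wells. Material: recombinant human TDP2. Benchmarks: enzyme-free and DMSO wells. Timing: enzyme reaction with compound for 2 h at 37 °C. Compound dosing: 12.8 µM only. Measured by: p-Nitrophenol epi absorbance. Reagent: T5PNP substrate at 5 mM, a TopII-DNA adduct mimic. Replication: single well per compound.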
SIAE confirm: confirmation of human SIAE inhibitors; AID 1117263; hit rate 13% among 2,300; SIAE FP-Rh activity-based probe, fluorescence polarization; inhibition, % at 9.66 µM; shares compounds with SIAE inh;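 active means mean inhibition of the replicates above the hit cutoff set in the primary screen, cut at about 17% in these data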;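 further: 0% = SIAE with DMSO and probe and 100% = probe without SIAE; inhibitors lower polarization as more probe stays unbound to SIAE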
Numbers without * were called inactive; · = no result shown. Compounds with a hit are over-represented: about 2% of the library has one in this group of screens.

SMILES	TCR CD3 inh	PAD4 inh	mABHD4 FP	SIAE inh	HTRA1 inh	TDP2 absorb	SIAE confirm
Cc1[nH]c2ccccc2c1CC(=O)Nc1ccc(Nc2ccccc2)cc1	-9.9	·	11.4	14.9	·	5.5	·
O=C(C1CCC(CNc2nc(=S)[nH]c3ccccc23)CC1)N1CCN(c2ccc(F)cc2)CC1 (centres undefined)	-2.4	·	-2.0	20.0*	-7.5	18.4	-11.8
CCOc1ccccc1CNC(=O)CCNS(=O)(=O)c1ccc2[nH]c(=O)oc2c1	9.0	-1.2	0.9	-5.7	4.2	-11.7	·
Cc1[nH]c2ccccc2c1CC(=O)Nc1ccc(Nc2ccncc2)cc1	-0.7	·	3.0	34.3*	·	0.7	24.6*
O=C(CN1C(=O)NC2(CCCC2)C1=O)N1CCCSC1=Nc1ccccc1	-5.3	·	4.0	23.2*	3.0	-4.3	69.1*
COc1ccc(CNc2ncc(-c3ccc(F)cc3)n2C)c2ccccc12	3.5	1.8	15.4	17.8*	-13.6	5.1	8.3
CCOC(=O)[C@@]12CCC3=C1N(CCC3)C(=O)[C@H](CC(=O)NCCCOC)C2	·	·	-10.9	2.0	·	-9.3	·
Cc1[nH]c2ccccc2c1/C=N/NC(=O)c1cccc(Br)c1	·	0.8	·	·	1.9	·	·
COc1ccc(NC(=O)CSc2nnc3ccc(-c4cccnc4)nn23)cc1OC	3.1	-3.6	-3.4	20.8*	-0.4	0.3	4.1
Cc1ccc(-c2csc(N/N=C/c3ccco3)n2)c(C)c1	5.7	1.0	10.5	18.5*	4.0	1.8	3.1
CN(CCn1ccnc1)C(=O)CC1C(=O)NCCN1Cc1ccccc1C(F)(F)F (centres undefined)	4.6	-1.5	-0.6	24.4*	-1.7	2.0	-0.7
COc1ccccc1OCc1ccc(C(=O)NC(C)(C)C)o1	-4.5	-0.2	1.3	-1.3	0.3	0.3	·
COc1cccc2c1O/C(=N\O)C(C(=O)Nc1ccc(C)cc1)C2 (centres undefined)	4.3	4.2	-5.6	20.5*	2.3	-1.5	5.3
CCOC(=O)[C@]12CCC=C1N(Cc1ccc(Cl)cc1Cl)C(=O)[C@H](CC(=O)N1CCCCC1)C2	5.7	·	-4.5	-2.5	·	-9.2	·
O=C(O)c1cccc(Cn2c(Cl)c(/C=N/NC(=O)c3ccccc3)sc2=O)c1	4.7	-2.3	-0.8	0.8	2.5	-7.5	·
COC(=O)C[C@H]1CC[C@@H]2[C@@H](COc3ccc(NS(=O)(=O)c4ccccc4Cl)cc3C(=O)N2C)O1	·	·	2.0	9.6	·	4.6	·
CCCC(C(=O)NC1CCCC1)N(Cc1ccc2c(c1)OCO2)C(=O)c1snc(C(N)=O)c1N (centres undefined)	3.1	1.3	0.6	23.8*	-0.9	-16.2	2.6
CCOC(=O)[C@]12CCCC=C1N(Cc1cccc3ccccc13)C(=O)[C@H](CC(=O)NCCc1ccccc1OC)C2	-8.2	·	-28.0	53.0*	·	-7.4	-6.5
c1ccc2[nH]c(COCc3nc4ccccc4[nH]3)nc2c1	·	·	-0.3	4.9	·	1.3	·
CC1=C(C(=O)N(C(C)C)C(C)C)CC(CC(=O)NCc2cccs2)C(=O)N1CCCN1CCCC1=O (centres undefined)	-6.3	·	5.3	20.8*	·	-9.6	0.4
Cc1cc(C)c2[nH]c(C(=O)Nc3ccc4c(c3)OCO4)cc2c1	0.7	-2.2	12.1	17.7*	8.6	-14.4	-0.3
CCC1NC(=O)c2cc3ccccc3cc2-n2c1nc1cc(C)cc(C)c1c2=O (centres undefined)	-2.9	·	-3.7	17.3*	-23.6	2.9	-0.9
CC(C)NC(=O)N[C@H]1C[C@@H]2O[C@@H](CO)CC[C@@H]2O[C@@H]1CCc1ccc(-c2ccc(F)cc2)cc1	·	·	-4.8	-18.1	·	2.6	·
Cc1ccc(C)c(N2CCN(CCCc3ccccc3)CC2)c1	2.2	·	-1.9	-10.1	-9.5	-10.4	·
O=C(OCc1ccccc1)C1CCCN1C(=O)c1cccs1 (centres undefined)	7.0	-1.0	-0.2	-0.9	-2.4	-15.9	·
O=S(=O)(c1cccc(-c2n[nH]c(=S)o2)c1)N1CCOCC1	3.0	-2.9	-1.6	-0.7	2.5	3.3	·
Cc1ccc(NC(=S)N2CCN(Cc3ccccc3)CC2)cc1	1.7	-4.1	5.3	1.5	-0.3	6.5	·

Screening results: PubChem, The Scripps Research Institute Molecular Screening Center
